For assay [1], the target named is D(3) dopamine receptor (Homo sapiens, UniProt P35462, E90Q). Briefly: Displacement of [125I]IABN from human D3R E90Q mutant expressed in HEK293 cell membranes by gamma counting method. Put shortly: (§1)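 Membranes from HEK 293 cells stably expressing receptor, prepared in 50 mM Tris-HCl pH 7.4/10 mM EDTA/150 mM NaCl and stored at −80 °C. […] Nonspecific binding defined with 2 μM (+)-butaclamol. Filtered, gamma counted. IC50 from single-site nonlinear regression, converted to Ki.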
(In a radioligand displacement assay an active substance lowers the binding of a labelled ligand.)

The species entered for assay [2] is Homo sapiens. Briefly: Selectivity index, ratio of IC50 for human D2LR to IC50 for human D3R by beta-galactosidase based beta-arrestin recruitment assay. (In general: Activated receptors often draw arrestin, which recruitment assays turn into a signal.)
The target of assay [3] is T1, D(2) dopamine receptor (Homo sapiens, UniProt P14416). To be noted: CHO-K1, 500 nM.
Assay [4] has as its target D(3) dopamine receptor (Homo sapiens, UniProt P35462, S182I). Briefly: Displacement of [125I]IABN from human D3R S182I mutant expressed in HEK293 cell membranes by gamma counting method. Put shortly: as §1
Assay [5] is filed under the species Homo sapiens. Briefly: Selectivity index, ratio of Ki for human D2LR to Ki or human D3R.
Assay [6] concerns the target T2, D(3) dopamine receptor (Homo sapiens, UniProt P35462). Briefly: Displacement of [125I]IABN from wild type human D3R expressed in HEK293 cell membranes by gamma counting method. Put shortly:
as §1

The target in assay [7] is T1, D(2) dopamine receptor. Briefly: Agonist activity at human D2LR expressed in CHO-K1 cells assessed as stimulation of basal activity by beta-galactosidase based beta-arrestin recruitment assay. The class given is cell-based. Put shortly: (§2)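 CHO-K1 cells expressing human D2L receptor, β-arrestin/β-galactosidase fragment-complementation assay. Cells plated 2500/well and grown 48 h at 37 °C. Test compounds given at 11 half-log points from 5 μM, 120 min at 37 °C. Detection reagent added and chemiluminescence read. Results given as % stimulation or inhibition of basal luminescence. Compounds counterscreened for β-gal inhibition.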

The target in assay [8] is T2, D(3) dopamine receptor. Briefly: Displacement of [125I]IABN from chimeric human D3 receptor possessing extracellular loop II of D2 receptor expressed in HEK293 cell membranes by gamma counting method. An outline of the steps:
as §1

In assay [9] the target is T1, D(2) dopamine receptor. Briefly: Inverse agonist activity at human D2LR expressed in CHO-K1 cells assessed as inhibition of basal activity by beta-galactosidase based beta-arrestin recruitment assay. Format: cell-based. Put shortly: as §2
Assay [10] deals with D(3) dopamine receptor (Homo sapiens, UniProt P35462, E90A). Briefly: Displacement of [125I]IABN from human D3R E90A mutant expressed in HEK293 cell membranes by gamma counting method. An outline of the steps:
as §1

The target in assay [11] is T1, D(2) dopamine receptor. Briefly: Agonist activity against human D2R expressed in HEK293 cells assessed as inhibition of forskolin-induced adenyl cyclase activity at 10 times Ki relative to quinpirole. Format: functional, cell-based. An outline of the steps:
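Whole HEK 293 cells expressing human D2R, prelabelled with [2,8-3H]adenine for 75 min at 37 °C, then given 0.1 mM IBMX. […] Stopped with TCA. [3H]cAMP separated on Dowex/alumina. Inhibition normalized to 1 μM quinpirole. Mean ± SEM of ≥3 experiments.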

Assay [12] has as its target T1, D(2) dopamine receptor. Briefly: Displacement of [125I]IABN from wild type human D2R expressed in HEK293 cell membranes by gamma counting method.
In assay [13] the target is T1, D(2) dopamine receptor. Briefly: Displacement of [125I]IABN from chimeric human D2 receptor possessing extracellular loop II of D3 receptor expressed in HEK293 cell membranes by gamma counting method.
For assay [14], the target named is T1, D(2) dopamine receptor. Briefly: Antagonist activity against human D2R expressed in CHO cells assessed as inhibition of quinpirole-induced mitogenesis after 24 hrs by [3H]thymidine uptake assay. The class given is cell-based. An outline of the steps: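 Serum-starved CHOp-D2 or CHOp-D3 cells given serial dilutions of test compound plus quinpirole (30 nM final). Incubated at 37 °C for 24 h (D2) or 16 h (D3). Then 2 h [3H]thymidine pulse, filtration and counting.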

The target of assay [15] is T1, D(2) dopamine receptor. Briefly: Agonist activity at human D2R expressed in CHO cells assessed as stimulation of mitogenesis at 10 uM after 24 hrs by [3H]thymidine uptake assay relative to quinpirole. The class given is cell-based. Put shortly: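 CHOp-D2 cells grown 48–72 h, then serum-starved 24 h. Exposed to 10 μM compound in serum-free α-MEM for 24 h at 37 °C. Pulsed 2 h with 0.25 μCi [3H]thymidine, trypsinized, filtered and counted. Stimulation expressed relative to maximal quinpirole. Two independent experiments.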

For assay [16], the target named is T1, D(2) dopamine receptor. Briefly: Antagonist activity against human D2LR expressed in CHOK1 cells assessed as inhibition of pergolide-induced beta-arrestin translocation by beta-galactosidase based beta-arrestin recruitment assay. Format: cell-based, CHO-K1.
The target of assay [17] is T1, D(2) dopamine receptor. The following applies: CHO, 1 uM.
Assay [18] deals with T2, D(3) dopamine receptor. Briefly: Displacement of [125I]IABN from human D3R expressed in HEK293 cell membranes by gamma counting method.
For assay [19], the target named is T2, D(3) dopamine receptor. Briefly: Antagonist activity against D3R in human U2OS cells assessed as inhibition of (+)-PD128907-induced beta-arrestin translocation by beta-galactosidase based beta-arrestin recruitment assay. The class given is cell-based.
Assay [20] addresses T1, D(2) dopamine receptor. Briefly: Displacement of [125I]IABN from human D2LR expressed in HEK293 cell membranes by gamma counting method.
The target of assay [21] is T2, D(3) dopamine receptor. To be noted: CHO, 1 uM.
Assay [22] addresses T2, D(3) dopamine receptor. Briefly: Inverse agonist activity at D3R in human U2OS cells assessed as inhibition of basal activity at 500 nM by beta-galactosidase based beta-arrestin recruitment assay. The class given is cell-based.

Results on three compounds are retold here after ChEMBL document CHEMBL3351252, “Design, synthesis, and structure-activity relationship studies of a series of [4-(4-carboxamidobutyl)]-1-arylpiperazines: insights into structural features contributing to dopamine D3 versus D2 receptor subtype selectivity” (J Med Chem, 2014).

SMILES strings stand for the structures. Calls of active or inactive are those of the source. The calls are words filed in the database; no cut-off is given here.

T2 sequence (P35462 whole entry): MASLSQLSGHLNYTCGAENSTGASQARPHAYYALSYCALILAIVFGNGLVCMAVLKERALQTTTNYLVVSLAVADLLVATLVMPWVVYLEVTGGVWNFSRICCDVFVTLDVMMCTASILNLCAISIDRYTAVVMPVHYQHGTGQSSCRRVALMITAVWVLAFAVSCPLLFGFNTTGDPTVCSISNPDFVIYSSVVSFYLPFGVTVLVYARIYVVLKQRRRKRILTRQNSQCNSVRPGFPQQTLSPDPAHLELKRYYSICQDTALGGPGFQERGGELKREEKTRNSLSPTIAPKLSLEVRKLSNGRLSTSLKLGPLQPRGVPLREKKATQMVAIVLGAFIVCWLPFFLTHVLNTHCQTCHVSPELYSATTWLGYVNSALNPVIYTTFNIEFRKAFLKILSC
T1 sequence (P14416 whole entry): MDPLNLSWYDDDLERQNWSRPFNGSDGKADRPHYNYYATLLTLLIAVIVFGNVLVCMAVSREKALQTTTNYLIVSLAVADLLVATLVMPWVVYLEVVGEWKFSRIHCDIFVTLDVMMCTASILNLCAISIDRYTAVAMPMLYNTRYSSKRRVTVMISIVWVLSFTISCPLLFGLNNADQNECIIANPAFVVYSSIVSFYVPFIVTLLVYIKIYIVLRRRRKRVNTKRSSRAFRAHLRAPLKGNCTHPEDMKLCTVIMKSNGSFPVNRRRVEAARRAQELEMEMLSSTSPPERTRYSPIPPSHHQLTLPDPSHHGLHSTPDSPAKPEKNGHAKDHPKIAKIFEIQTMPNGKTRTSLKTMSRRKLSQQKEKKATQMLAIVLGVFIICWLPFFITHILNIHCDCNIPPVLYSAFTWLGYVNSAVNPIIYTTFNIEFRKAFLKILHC
Sequence of D(3) dopamine receptor (Homo sapiens, UniProt P35462, E90A) (P35462 as listed by the source E90A): as the sequence (P35462 whole entry) above, with G9S, E90A counted along it
Sequence of D(3) dopamine receptor (Homo sapiens, UniProt P35462, S182I) (P35462 as listed by the source S182I): as the sequence (P35462 whole entry) above, with G9S, S182I counted along it
Sequence of D(3) dopamine receptor (Homo sapiens, UniProt P35462, E90Q) (P35462 as listed by the source E90Q): as the sequence (P35462 whole entry) above, with G9S, E90Q counted along it

Turning to `CN(C)Cc1c(C(=O)NCCCCN2CCN(c3cc(C(F)(F)F)nc(C(C)(C)C)n3)CC2)nc2ccccn12`, the Ki in assay [1] is 19 nM; in [4], 16 nM; in [6], 9.1 nM; in [8] it was 27 nM; in assay [10], 16 nM; in assay [12], 191 nM. In [13], this compound had a Ki of 72 nM. In [2], the Ratio IC50 stood at 30. Also, the results for the inhibition in assay [3] and in assay [11] were less than 30% and 8.9%, respectively. For the same compound, in assay [5], the Ratio Ki was 10. For the same compound, in assay [7], the result was inactive. In assay [9], the inhibition entry was “inactive”.
Regarding `O=C(NCCCCN1CCN(c2cccc(Cl)c2Cl)CC1)c1cn2ccccc2n1`, in assay [2], the Ratio IC50 was 455. Besides, the Ratio Ki in [5] was 40. Further, the results for the IC50 in assay [14], in [16] and in assay [19] were 55 nM, 91 nM and 0.2 nM, respectively. Also, the result in assay [7] was inactive. In assay [15], the Activity is less than 20%. For the same compound, in [9], the inhibition result is “inactive”. The results for the inhibition in assay [17], in assay [11] and in assay [21] were less than 30%, 45% and less than 30%, respectively. Moreover, the Ki in assay [18] came out at 0.3 nM; in assay [20], 12 nM.
As for `CN(C)Cc1c(C(=O)NCCCCN2CCN(c3cc(C(F)(F)F)nc(C(C)(C)C)n3)CC2)[nH]c2ccccc12`, the Ratio IC50 in assay [2] is 22. For the same compound, the Ratio Ki in assay [5] was found to be 21. Moreover, the IC50 in assay [16] amounted to 311 nM; in [19], 14 nM. Further, the inhibition in assay [22] was less than 21%. Also, the Ki in [18] was 25 nM; in assay [20], 527 nM.

The Ki is a measure of affinity in units of concentration, obtained from inhibition or displacement. Read a high Ki as a looser hold on the target. As a reminder, the inhibition is the relative decrease from the control value, in per cent. One may read the IC50 as the concentration that gives 50% inhibition.
